Experimental findings from ChEMBL document CHEMBL1125091, “Antiulcer agents. 4-substituted 2-guanidinothiazoles: reversible, competitive, and selective inhibitors of gastric H+,K(+)-ATPase” (J Med Chem, 1990) are described below.

Values joined by “and” are separate entries in the source; they are usually repeats but may differ in a detail not shown here. Identical values can stand only once. Active and inactive are the calls of the source. No cut-off for these calls is given here.

Test [1] has as its target Potassium-transporting ATPase (Canis familiaris). Kind of test: Inhibitory activity against dog gastric proton-pump enzyme H+/K+ ATPase.
Test [2] deals with Potassium-transporting ATPase (Canis familiaris). The test is described as follows: Percent inhibition of gastric proton-pump enzyme H+/K+ ATPase was determined at 50 uM. The conditions noted are these: Canis lupus familiaris, Stomach.
Test [3] relates to Rattus norvegicus. The test is described as follows: Gastric antisecretory activity against gastric secretion in the pylorus-ligated rat at a dose of 33 mg/Kg. It is filed as functional, Stomach. An outline of the steps: (§1)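 Conscious rats, pylorus ligated under ether anesthesia; drug or vehicle injected into the duodenum. Killed 2 h after surgery. Stomach contents centrifuged, then titrated to pH 7.0 for acid output (uEq/h per 100 g body weight). Inhibition calculated versus vehicle-treated rats. Means ± SE of 5-10 animals; Student's t test, p < 0.05.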

For test [4], the system named is Rattus norvegicus. Kind of test: Gastric antisecretory activity against gastric secretion in the pylorus-ligated rat at a dose of 30 mg/Kg. The format is functional, Stomach. A digest of the protocol: as §1
Test [5] deals with Potassium-transporting ATPase (Canis familiaris). The test is described as follows: The compound was tested in vitro for inhibition of gastric proton-pump enzyme H+/K+ ATPase.
Test [6] concerns Rattus norvegicus. Kind of test: Gastric antisecretory activity against gastric secretion in the pylorus-ligated rat at a dose of 60 mg/kg. It is filed as functional, Stomach. An outline of the steps:
as §1

The test system of test [7] is Rattus norvegicus. Kind of test: Gastric antisecretory activity against gastric secretion in the pylorus-ligated rat at a dose of 26 mg/Kg. The format is functional, Stomach. An outline of the steps: as §1
Test [8] addresses Dog Kidney Na+, K+-ATPase (Canis lupus familiaris, UniProt P50997). The test is described as follows: Tested against canine renal Na+/K+ ATPase.
Test [9] has as its system Rattus norvegicus. Kind of test: Gastric antisecretory activity against gastric secretion in the pylorus-ligated rat at a dose of 60 mg/Kg. It is filed as functional, Stomach. A digest of the protocol: as §1
Test [10] concerns Potassium-transporting ATPase (Canis familiaris). Kind of test: Percent inhibition of gastric proton-pump enzyme H+/K+ ATPase was determined at 10 uM. The conditions noted are these: Canis lupus familiaris, Stomach.
The target in test [11] is Potassium-transporting ATPase (Canis familiaris). Kind of test: Inhibitory activity of gastric proton-pump enzyme H+/K+ ATPase was determined at 50 uM.
Test [12] is filed under the species Rattus norvegicus. The test is described as follows: Antisecretory activity in a pylorus-ligated rat model.
Test [13] concerns Rattus norvegicus. The test is described as follows: Gastric antisecretory activity against gastric secretion in the pylorus-ligated rat at a dose of 10 mg/Kg. It is filed as functional, Stomach. A digest of the protocol: as §1
Another test relates to Canis familiaris. Kind of test: Antisecretory activity in Heidenhain pouch dog model at 2 mg/kg, iv. The conditions noted are these: Canis lupus familiaris. The format is functional, organism-based. Further details: dose 2 mg/kg. A digest of the protocol:
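Heidenhain pouch dogs on pentagastrin infusion; drug or vehicle given iv at 2 mg/kg, 90 min after the infusion started. Gastric juice collected at 30-min intervals, ten collections per dog. Acid titrated to pH 7.4 with 0.1 N NaOH. Effect = lowest acid output after drug versus mean output immediately before drug.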

As for `Cc1ccc(-c2csc(N=C(N)N)n2)[nH]1.O=C(O)/C=C\C(=O)O`, the IC50 in test [1] turned out to be 45 µM. In test [2], the inhibition is 76%. Besides, the Activity with Rattus norvegicus [3] came to 50%.

In the case of `Cc1[nH]ccc1-c1csc(NC(=N)NCc2ccccc2)n1.O=C(O)/C=C\C(=O)O`, the IC50 in [1] was determined as 6 µM. Further, the Activity in the test with Rattus norvegicus [4] is on record as 60%. For the same molecule, in test [2], the inhibition is 93%.

For the molecule `Cc1cc(-c2nc(N=C(N)N)sc2C)c[nH]1`, the concentration for half-maximal inhibition (IC50) in [5] was 1 µM; in [1] it was 1.2 µM. In [2], the inhibition worked out at 100%. Besides, in the test on Rattus norvegicus [6], the Activity was determined as 36%.

`Cc1cc(-c2csc(N=C(N)N)n2)c[nH]1`: the results for the half-maximal inhibitory concentration (IC50) in test [1] and in test [8] were 25 µM and > 100 µM, respectively. The Activity with Rattus norvegicus [7] amounted to 50%. For the same molecule, the inhibition in test [2] turned out to be 70%.

In test [1], `Cl.N=C(N)Nc1nc(-c2ccc(O)c(O)c2)cs1` showed an IC50 of 1.5 µM. The inhibition in [2] turned out to be 100%. Also, the Activity in the test with Rattus norvegicus [9] is given as -149%.

The molecule `Cl.N/C(=N\Cc1ccccc1)Nc1nc(-c2ccc(O)c(O)c2)cs1` registered an IC50 in [1] of 0.3 µM. Also, in the test with Rattus norvegicus [4], the Activity is reported as 2.5%. Besides, the inhibition in [2] was 111%.

Take `Cc1cccc2c(-c3csc(N=C(N)N)n3)c[nH]c12`: the IC50 in test [1] came out at 7.6 µM. Also, the inhibition in [10] is 55%.

In test [1], `COc1ccc2[nH]cc(-c3csc(NC(=N)NCc4ccccc4)n3)c2c1.Cl` had an IC50 of 4.3 µM. Further, in test [2], the inhibition was 95%. Also, the Activity in the test on Rattus norvegicus [9] is recorded as 48%.

Turning to `Cc1sc(NC(=N)NCc2ccccc2)nc1-c1c[nH]c2ccc(Cl)cc12`, the inhibition in [2] was 101%. For the same molecule, the Activity with Rattus norvegicus [9] is given as -59%.

Take `CC(=O)Oc1ccc(-c2csc(NC(=N)NCc3ccccc3)n2)cc1OC(C)=O.Cl`: the IC50 in test [11] was > 50 µM. The Activity with Rattus norvegicus [4] is -1%.

`N=C(N)Nc1nc2c(s1)CCc1ccccc1-2` registered an IC50 in test [11] of 21 µM.

Consider `CN(C)Cc1cc(-c2csc(N=C(N)N)n2)c[nH]1`, for which half-maximal inhibition in [1] (IC50) was put at 9 µM. Also, the inhibition in test [2] worked out at 94%.

In [1], `CN(C)c1ccc(-c2csc(N=C(N)N)n2)cc1` gave an IC50 of 14 µM. The inhibition in test [2] was found to be 75%.

As to `N=C(NCc1ccccc1)Nc1nc(-c2cc3ccccc3[nH]2)cs1`, in [1], the IC50 turned out to be 16 µM. In addition, in test [2], the inhibition was 61%.

In [1], `Cc1[nH]c2ccccc2c1-c1csc(N=C(N)N)n1` displayed an IC50 of 9 µM. In test [2], the inhibition is 85%.

`Cc1cc(-c2nc(NC(=N)Nc3ccccc3)sc2C)c[nH]1` returned a half-maximal inhibitory concentration (IC50) in test [1] of 9.8 µM. In addition, the inhibition in [2] was determined as 83%.

In the test filed under Rattus norvegicus [12], `CN/C(=N\CCSCc1nc[nH]c1C)NC#N` [CIMETIDINE] registered an ED50 of 11 mg/kg.

As to `Cc1ccccc1-c1csc(N=C(N)N)n1`, in test [1], the midpoint of inhibition, the IC50, lay at 20 µM. Moreover, in test [2], the inhibition stood at 78%.

In [1], `Cc1cc(-c2csc(NC(=N)NCc3ccccc3)n2)c[nH]1` returned an IC50 of 11 µM. For the same molecule, in [2], the inhibition worked out at 97%.

As to `N=C(NCc1ccccc1)Nc1nc(-c2c[nH]c3ccc(OCc4ccccc4)cc23)cs1`, the midpoint of inhibition in test [1], the IC50, lay at 1.8 µM. Also, in test [2], the inhibition came out at 90%.

`CC(=O)Oc1ccc(-c2csc(N=C(N)N)n2)cc1OC(C)=O.Cl`: the concentration for half-maximal inhibition (IC50) in [11] was 27 µM. Further, the Activity in the test with Rattus norvegicus [4] was determined as 15%.

For `Cl.N=C(N)Nc1nc(-c2c[nH]c3ccc(Cl)cc23)cs1`, the 50% inhibitory concentration (IC50) in test [5] and in test [1] was 1.8 µM each time. The inhibition in [2] was found to be 89%. In addition, in the test on Rattus norvegicus [9], the Activity was determined as 22%.

Consider `Cc1ccc(C/N=C(\N)Nc2nc(-c3c[nH]c(C)c3)c(C)s2)cc1`, for which, in test [1], half-maximal inhibition (IC50) required 2.9 µM. Besides, the inhibition in test [2] was 95%.

In test [1], `Cc1[nH]c2ccc(Cl)cc2c1-c1nc(NC(=N)NCc2ccccc2)sc1C` returned an IC50 of 1.1 µM. The inhibition in [2] turned out to be 100%.

As for `Cc1cccc2c(-c3csc(NC(=N)NCc4ccccc4)n3)c[nH]c12`, inhibition in [1] was half-maximal at 1 µM (IC50). The inhibition in test [2] was found to be 92%.

For the molecule `Cc1ccc2[nH]cc(-c3csc(NC(=N)NCc4ccccc4)n3)c2c1`, 0.94 µM corresponded to half-maximal inhibition in [1] (IC50). For the same molecule, in test [2], the inhibition was 104%.

For `Cc1[nH]ccc1-c1nc(N=C(N)N)sc1C.Cl`, the half-inhibitory concentration (IC50) came to 1 µM in [5] and 1.3 µM in test [1]. Besides, in test [2], the inhibition turned out to be 102%. For the same molecule, in the test with Rattus norvegicus [9], the Activity worked out at 46%.

On to `Cl.N=C(N)Nc1nc(-c2c[nH]c3ccc(Br)cc23)cs1`, for which the IC50 in test [1] is 0.96 µM. Also, the Activity in the test with Rattus norvegicus [9] is -43%. In test [10], the inhibition came to 90%.

In [1], `Cc1[nH]c(-c2csc(N=C(N)N)n2)cc1CN(C)C` displayed an IC50 of 11 µM. Besides, the inhibition in test [2] worked out at 87%.

`Cc1cc(-c2csc(N=C(N)N)n2)cn1S(=O)(=O)c1ccccc1`: 2 µM corresponded to half-maximal inhibition in test [1] (IC50). For the same molecule, the inhibition in [2] worked out at 92%.

Regarding `Cc1sc(N=C(N)N)nc1-c1ccn(S(=O)(=O)c2ccccc2)c1C`, the half-inhibitory concentration (IC50) in [1] came to 4.2 µM. The inhibition in test [2] came out at 100%.

`Br.COc1ccc(-c2csc(N=C(N)N)n2)cc1`: the results for the Activity with Rattus norvegicus [4], in the test with Rattus norvegicus [9] and in the test with Rattus norvegicus [13] were 26%, 87% and 27%, respectively.

`N=C(N)Nc1nc(-c2c[nH]c3ccc(OCc4ccccc4)cc23)cs1` registered an IC50 in test [1] of 1.2 µM. Besides, the inhibition in test [2] came out at 78%.

Regarding `N=C(N)Nc1nc(-c2cc3cc(F)ccc3[nH]2)cs1`, the half-inhibitory concentration (IC50) in test [1] came to 4 µM. Moreover, the inhibition in test [2] is 87%.

With `COc1ccccc1-c1csc(N=C(N)N)n1`, in test [1], the IC50 was determined as 27 µM. The inhibition in [2] was 70%.

As for `COc1cccc(-c2csc(NC(=N)NCc3ccccc3)n2)c1`, the IC50 in test [1] came to 10 µM. In test [2], the inhibition was 85%.

In [1], `Cc1ccc(-c2csc(N=C(N)N)n2)n1S(=O)(=O)c1ccccc1` returned a concentration for half-maximal inhibition (IC50) of 7 µM. Besides, the inhibition in [2] stood at 91%.

The molecule `N=C(N)Nc1nc(-c2cccc(O)c2)cs1` returned a 50% inhibitory concentration (IC50) in [1] of 23 µM. Besides, the inhibition in test [2] was determined as 69%.

In test [11], `Cc1[nH]c2ccccc2c1-c1nc(NC(=N)NCc2ccccc2)sc1C.Cl` had a half-maximal inhibitory concentration (IC50) of 5.3 µM. The Activity in the test with Rattus norvegicus [4] turned out to be 47%; with Rattus norvegicus [9], 69%.

In test [1], `COc1cccc(-c2csc(N=C(N)N)n2)c1` returned an IC50 of 60 µM. Moreover, the inhibition in [2] stood at 48%.

With `N=C(N)Nc1nc(-c2ccc(N)cc2)cs1`, in [1], the IC50 amounted to 32 µM. Also, the inhibition in [2] was found to be 63%.

Regarding `N=C(N)Nc1nc(-c2ccccc2Cl)cs1`, the IC50 in [1] was 18 µM and 9 µM. Moreover, the inhibition in test [2] was determined as 71%.

`Cc1ccc2c(-c3csc(NC(=N)NCc4ccccc4)n3)c[nH]c2c1` had an IC50 in test [1] of 1.6 µM. In test [2], the inhibition came out at 98%.

The molecule `Cc1[nH]c2ccccc2c1-c1csc(NC(=N)NCc2ccccc2)n1` came in with an IC50 in test [1] of 1.7 µM. Moreover, the inhibition in [2] was 102%.

With `N/C(=N\Cc1ccccc1)Nc1nc(-c2ccccc2O)cs1`, the IC50 in test [1] was 11 µM. Besides, the inhibition in test [2] turned out to be 85%.

As for `Cc1ccc2c(-c3csc(N=C(N)N)n3)c[nH]c2c1.Cl`, the inhibition in [2] was 64%. In the test on Rattus norvegicus [9], the Activity came to 42%.

As for `Cc1sc(N=C(N)N)nc1-c1ccc(O)c(O)c1`, the midpoint of inhibition in test [1], the IC50, lay at 1.6 µM. In test [2], the inhibition stood at 97%.

The molecule `Cc1[nH]c2ccccc2c1-c1nc(N=C(N)N)sc1C.Cl` showed a concentration for half-maximal inhibition (IC50) in test [11] of 6.2 µM. The result in the test with Canis familiaris was inactive. In addition, the Activity with Rattus norvegicus [9] amounted to 78%; with Rattus norvegicus [13], 51%.

Take `Cl.N=C(NCc1ccccc1)Nc1nc(-c2c[nH]c3ccc(Br)cc23)cs1`: in [1], it took 0.7 µM to reach half-maximal inhibition (IC50). In test [2], the inhibition is 105%. Also, the Activity with Rattus norvegicus [9] is reported as 52%.

In test [1], `CCCCCC/N=C(\N)Nc1nc(-c2c[nH]c(C)c2)cs1` gave an IC50 of 7 µM. Besides, in test [2], the inhibition was 93%.

Regarding `Cc1cc(-c2nc(NC(=N)NCCc3ccccc3)sc2C)c[nH]1`, in test [1], half-maximal inhibition (IC50) required 9.1 µM. Besides, the inhibition in test [2] worked out at 87%.
